According to ChEMBL document CHEMBL1165965, “Synthesis and structure-activity relationships of 1,2,3,4-tetrahydropyrido[2,3-b]pyrazines as potent and selective inhibitors of the anaplastic lymphoma kinase” (Bioorg Med Chem, 2010):

Key:
[1] = target: Tyrosine-protein kinase ABL2 (Homo sapiens) (UniProt P42684); experiment: Inhibition of ABL2 at 1 uM
Summary of the method: (§1)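 Ambit KINOMEscan screen at a single concentration across a 250–400 kinase panel, recorded as percent inhibition. Selectivity was expressed as S(90), the fraction of kinases inhibited >90%.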

[2] = target: Serine/threonine-protein kinase pim-3 (Homo sapiens) (UniProt Q86V86); experiment: Inhibition of PIM3 at 1 uM
[3] = target: T1, Ankyrin repeat and protein kinase domain-containing protein 1 (Homo sapiens) (UniProt Q8NFD2); experiment: Inhibition of ANKK1 at 1 uM
T1 sequence (whole entry): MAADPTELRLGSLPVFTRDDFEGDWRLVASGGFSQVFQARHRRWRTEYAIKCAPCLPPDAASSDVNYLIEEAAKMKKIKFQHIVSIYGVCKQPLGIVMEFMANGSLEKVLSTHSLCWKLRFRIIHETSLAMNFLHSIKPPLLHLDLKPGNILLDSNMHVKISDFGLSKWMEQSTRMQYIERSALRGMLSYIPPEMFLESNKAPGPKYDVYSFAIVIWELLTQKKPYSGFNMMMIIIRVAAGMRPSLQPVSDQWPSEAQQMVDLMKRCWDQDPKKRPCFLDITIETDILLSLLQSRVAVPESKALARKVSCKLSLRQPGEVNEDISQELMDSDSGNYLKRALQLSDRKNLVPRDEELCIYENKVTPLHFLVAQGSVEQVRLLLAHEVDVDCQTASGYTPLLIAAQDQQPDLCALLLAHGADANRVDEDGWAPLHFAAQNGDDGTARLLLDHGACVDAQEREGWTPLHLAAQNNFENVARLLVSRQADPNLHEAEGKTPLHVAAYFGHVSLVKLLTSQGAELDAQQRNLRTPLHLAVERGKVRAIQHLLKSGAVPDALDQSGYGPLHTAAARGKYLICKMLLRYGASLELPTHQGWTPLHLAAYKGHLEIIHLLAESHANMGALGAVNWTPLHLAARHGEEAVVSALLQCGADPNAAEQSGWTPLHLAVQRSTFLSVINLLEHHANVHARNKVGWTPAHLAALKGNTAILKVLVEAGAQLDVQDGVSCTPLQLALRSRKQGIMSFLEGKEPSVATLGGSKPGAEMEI

[4] = target: Death-associated protein kinase 2 (Homo sapiens) (UniProt Q9UIK4); experiment: Inhibition of DAPK2 at 1 uM
Summary of the method: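 Single-concentration screen using Ambit Bioscience KINOMEscan technology across a panel of 250–400 kinases. Per-kinase inhibition from this screen was summarized as S(90), the fraction of kinases inhibited by more than 90%.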

[5] = target: Serine/threonine-protein kinase Chk2 (Homo sapiens) (UniProt O96017); experiment: Inhibition of CHEK2 at 1 uM
[6] = target: Insulin receptor-related protein (Homo sapiens) (UniProt P14616); experiment: Inhibition of INSRR at 1 uM
Summary of the method: (§2)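 Single-concentration screen on the Ambit KINOMEscan platform, run against a panel of 250–400 kinases. Per-kinase inhibition was also summarized as S(90), the fraction of kinases inhibited by more than 90%.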

[7] = target: Macrophage-stimulating protein receptor (Homo sapiens) (UniProt Q04912); experiment: Inhibition of MST1R at 1 uM
[8] = target: Tyrosine-protein kinase Fyn (Homo sapiens) (UniProt P06241); experiment: Inhibition of FYN at 1 uM; summary of the method: as §2
[9] = target: T2, Rhodopsin kinase GRK7 (Homo sapiens) (UniProt Q8WTQ7); experiment: Inhibition of GRK7 at 1 uM
T2 sequence (whole entry): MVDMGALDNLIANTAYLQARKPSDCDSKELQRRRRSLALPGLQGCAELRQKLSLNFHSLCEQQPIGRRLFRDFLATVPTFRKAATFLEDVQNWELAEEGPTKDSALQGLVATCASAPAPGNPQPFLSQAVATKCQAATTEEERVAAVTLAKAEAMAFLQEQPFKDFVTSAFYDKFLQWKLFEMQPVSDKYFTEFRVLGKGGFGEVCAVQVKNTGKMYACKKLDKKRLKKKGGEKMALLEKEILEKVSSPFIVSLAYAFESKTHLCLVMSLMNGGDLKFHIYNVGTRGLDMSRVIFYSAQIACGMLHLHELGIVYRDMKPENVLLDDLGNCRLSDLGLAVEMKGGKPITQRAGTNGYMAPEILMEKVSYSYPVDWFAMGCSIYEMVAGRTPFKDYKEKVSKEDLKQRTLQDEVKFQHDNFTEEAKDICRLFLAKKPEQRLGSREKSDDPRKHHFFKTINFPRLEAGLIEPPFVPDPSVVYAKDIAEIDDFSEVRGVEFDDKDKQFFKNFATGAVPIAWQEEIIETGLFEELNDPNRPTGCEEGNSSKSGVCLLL

[10] = target: T3, Aurora kinase A (Homo sapiens) (UniProt O14965); experiment: Inhibition of AURKA at 1 uM; summary of the method: as §1
T3 sequence (whole entry): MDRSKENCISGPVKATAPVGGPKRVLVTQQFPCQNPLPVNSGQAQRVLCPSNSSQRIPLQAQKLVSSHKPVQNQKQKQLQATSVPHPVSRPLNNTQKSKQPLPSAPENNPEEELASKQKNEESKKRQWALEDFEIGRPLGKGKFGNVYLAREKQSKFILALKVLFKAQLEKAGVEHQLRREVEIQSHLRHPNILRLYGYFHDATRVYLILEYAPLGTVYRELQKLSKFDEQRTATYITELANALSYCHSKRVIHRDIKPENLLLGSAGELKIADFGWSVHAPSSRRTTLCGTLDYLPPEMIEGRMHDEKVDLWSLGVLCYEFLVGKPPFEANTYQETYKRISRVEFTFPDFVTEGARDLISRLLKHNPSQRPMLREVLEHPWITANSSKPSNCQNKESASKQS

[11] = target: Hepatocyte growth factor receptor (Homo sapiens) (UniProt P08581); experiment: Inhibition of MET at 1 uM; summary of the method: as §2
[12] = test system: Epidermal growth factor receptor (Homo sapiens), P00533 [L858R,T790M]; experiment: Inhibition of EGFR L858R, T790M mutant at 1 uM; format: protein assay
Sequence of Epidermal growth factor receptor (Homo sapiens), P00533 [L858R,T790M] (P00533 whole entry T790M/L858R, looked up): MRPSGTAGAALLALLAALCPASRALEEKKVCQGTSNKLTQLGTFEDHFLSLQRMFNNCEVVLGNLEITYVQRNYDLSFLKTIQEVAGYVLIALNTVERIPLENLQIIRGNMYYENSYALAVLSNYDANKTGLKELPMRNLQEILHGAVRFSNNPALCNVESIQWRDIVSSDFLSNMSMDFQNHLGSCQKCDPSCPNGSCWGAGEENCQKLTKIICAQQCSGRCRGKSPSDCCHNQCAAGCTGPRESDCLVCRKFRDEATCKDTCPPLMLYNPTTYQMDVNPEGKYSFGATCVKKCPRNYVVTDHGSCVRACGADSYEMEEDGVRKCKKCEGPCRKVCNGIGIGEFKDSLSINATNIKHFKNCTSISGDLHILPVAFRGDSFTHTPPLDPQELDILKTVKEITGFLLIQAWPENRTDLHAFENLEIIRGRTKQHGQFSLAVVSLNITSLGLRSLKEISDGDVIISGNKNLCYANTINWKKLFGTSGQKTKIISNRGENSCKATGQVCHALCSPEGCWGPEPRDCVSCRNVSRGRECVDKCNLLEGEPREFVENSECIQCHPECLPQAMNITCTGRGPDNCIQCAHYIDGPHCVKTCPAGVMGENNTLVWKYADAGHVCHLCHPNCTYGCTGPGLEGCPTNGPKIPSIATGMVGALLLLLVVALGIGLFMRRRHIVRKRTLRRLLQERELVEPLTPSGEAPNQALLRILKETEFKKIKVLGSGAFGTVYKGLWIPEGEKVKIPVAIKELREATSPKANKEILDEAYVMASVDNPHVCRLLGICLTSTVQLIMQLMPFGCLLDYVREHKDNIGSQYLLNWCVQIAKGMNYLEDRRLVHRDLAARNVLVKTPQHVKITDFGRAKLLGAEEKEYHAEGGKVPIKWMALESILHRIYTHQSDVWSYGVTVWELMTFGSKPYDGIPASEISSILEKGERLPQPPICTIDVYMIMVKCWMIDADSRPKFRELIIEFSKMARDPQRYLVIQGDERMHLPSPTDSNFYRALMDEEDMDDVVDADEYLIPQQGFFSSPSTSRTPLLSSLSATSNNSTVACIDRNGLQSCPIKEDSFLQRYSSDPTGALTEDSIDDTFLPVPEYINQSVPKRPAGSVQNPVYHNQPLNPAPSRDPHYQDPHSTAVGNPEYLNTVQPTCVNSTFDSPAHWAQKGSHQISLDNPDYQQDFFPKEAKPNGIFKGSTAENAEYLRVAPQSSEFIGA

Sequence of Macrophage-stimulating protein receptor (Homo sapiens) (Q04912 25-304 limits assumed): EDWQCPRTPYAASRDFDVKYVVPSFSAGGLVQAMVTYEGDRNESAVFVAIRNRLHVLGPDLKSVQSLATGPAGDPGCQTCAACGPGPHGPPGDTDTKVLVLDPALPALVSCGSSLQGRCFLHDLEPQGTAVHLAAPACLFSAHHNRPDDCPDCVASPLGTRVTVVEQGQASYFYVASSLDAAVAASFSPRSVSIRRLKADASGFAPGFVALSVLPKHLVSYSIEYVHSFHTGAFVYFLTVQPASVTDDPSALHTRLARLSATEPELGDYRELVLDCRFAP
Sequence of Macrophage-stimulating protein receptor (Homo sapiens) (Q04912 310-1400 limits assumed): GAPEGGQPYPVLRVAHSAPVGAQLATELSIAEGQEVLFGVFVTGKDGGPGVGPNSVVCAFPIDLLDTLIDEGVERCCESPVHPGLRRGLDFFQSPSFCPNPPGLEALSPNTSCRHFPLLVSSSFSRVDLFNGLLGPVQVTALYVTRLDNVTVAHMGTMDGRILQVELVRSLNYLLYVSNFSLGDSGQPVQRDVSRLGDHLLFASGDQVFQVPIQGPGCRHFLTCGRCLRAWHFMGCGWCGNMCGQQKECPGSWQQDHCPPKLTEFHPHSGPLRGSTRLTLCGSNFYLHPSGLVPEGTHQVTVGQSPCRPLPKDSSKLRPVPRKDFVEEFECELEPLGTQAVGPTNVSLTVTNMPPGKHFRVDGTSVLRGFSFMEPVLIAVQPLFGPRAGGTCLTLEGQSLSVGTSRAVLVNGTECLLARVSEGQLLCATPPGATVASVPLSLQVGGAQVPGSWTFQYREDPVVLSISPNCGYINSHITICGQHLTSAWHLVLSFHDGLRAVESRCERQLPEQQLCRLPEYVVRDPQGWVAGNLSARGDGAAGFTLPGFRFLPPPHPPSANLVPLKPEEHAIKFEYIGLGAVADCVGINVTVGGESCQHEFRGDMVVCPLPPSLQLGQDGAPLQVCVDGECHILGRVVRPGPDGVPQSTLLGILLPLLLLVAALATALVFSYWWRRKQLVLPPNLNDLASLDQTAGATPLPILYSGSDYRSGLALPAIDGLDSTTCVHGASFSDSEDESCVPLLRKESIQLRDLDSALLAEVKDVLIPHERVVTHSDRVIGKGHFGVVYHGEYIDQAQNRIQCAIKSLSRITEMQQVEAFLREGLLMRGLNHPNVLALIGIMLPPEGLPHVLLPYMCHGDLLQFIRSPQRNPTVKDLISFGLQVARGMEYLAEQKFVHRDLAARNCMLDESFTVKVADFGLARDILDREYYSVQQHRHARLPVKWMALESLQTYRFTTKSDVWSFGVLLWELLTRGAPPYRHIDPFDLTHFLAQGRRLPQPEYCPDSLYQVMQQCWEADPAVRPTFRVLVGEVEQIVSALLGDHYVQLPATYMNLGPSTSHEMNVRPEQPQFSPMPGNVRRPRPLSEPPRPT
Sequence of Tyrosine-protein kinase ABL2 (Homo sapiens) (P42684 whole entry): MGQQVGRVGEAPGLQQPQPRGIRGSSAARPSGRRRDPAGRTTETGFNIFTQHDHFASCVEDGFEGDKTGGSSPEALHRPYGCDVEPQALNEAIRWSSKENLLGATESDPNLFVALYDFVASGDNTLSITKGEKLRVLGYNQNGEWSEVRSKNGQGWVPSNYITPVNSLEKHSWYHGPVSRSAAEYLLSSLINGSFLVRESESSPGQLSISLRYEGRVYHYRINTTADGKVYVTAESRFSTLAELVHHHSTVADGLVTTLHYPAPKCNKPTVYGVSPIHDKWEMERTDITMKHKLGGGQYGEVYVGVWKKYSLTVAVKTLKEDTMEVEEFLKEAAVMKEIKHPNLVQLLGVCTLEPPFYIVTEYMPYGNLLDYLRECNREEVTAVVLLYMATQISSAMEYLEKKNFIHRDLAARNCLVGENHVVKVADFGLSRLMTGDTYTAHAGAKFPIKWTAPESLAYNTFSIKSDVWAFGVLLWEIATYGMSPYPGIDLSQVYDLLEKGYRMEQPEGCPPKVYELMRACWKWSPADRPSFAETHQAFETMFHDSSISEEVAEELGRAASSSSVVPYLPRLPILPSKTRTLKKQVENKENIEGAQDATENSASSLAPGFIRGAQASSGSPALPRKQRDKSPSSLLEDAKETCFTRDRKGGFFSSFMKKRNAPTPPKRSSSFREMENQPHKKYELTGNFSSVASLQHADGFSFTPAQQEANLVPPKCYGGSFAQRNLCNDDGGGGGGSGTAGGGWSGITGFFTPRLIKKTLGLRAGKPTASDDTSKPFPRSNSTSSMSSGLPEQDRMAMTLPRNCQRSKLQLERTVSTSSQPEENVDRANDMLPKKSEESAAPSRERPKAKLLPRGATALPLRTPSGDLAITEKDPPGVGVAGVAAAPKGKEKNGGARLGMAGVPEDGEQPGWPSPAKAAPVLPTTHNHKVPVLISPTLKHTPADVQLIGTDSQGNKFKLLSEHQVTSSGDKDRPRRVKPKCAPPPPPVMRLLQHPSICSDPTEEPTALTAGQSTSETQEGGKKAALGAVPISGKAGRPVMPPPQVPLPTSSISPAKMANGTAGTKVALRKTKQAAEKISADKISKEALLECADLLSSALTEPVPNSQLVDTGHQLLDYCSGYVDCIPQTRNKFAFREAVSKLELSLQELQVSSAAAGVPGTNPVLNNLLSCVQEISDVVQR
Sequence of Tyrosine-protein kinase Fyn (Homo sapiens) (P06241 2-537 limits assumed): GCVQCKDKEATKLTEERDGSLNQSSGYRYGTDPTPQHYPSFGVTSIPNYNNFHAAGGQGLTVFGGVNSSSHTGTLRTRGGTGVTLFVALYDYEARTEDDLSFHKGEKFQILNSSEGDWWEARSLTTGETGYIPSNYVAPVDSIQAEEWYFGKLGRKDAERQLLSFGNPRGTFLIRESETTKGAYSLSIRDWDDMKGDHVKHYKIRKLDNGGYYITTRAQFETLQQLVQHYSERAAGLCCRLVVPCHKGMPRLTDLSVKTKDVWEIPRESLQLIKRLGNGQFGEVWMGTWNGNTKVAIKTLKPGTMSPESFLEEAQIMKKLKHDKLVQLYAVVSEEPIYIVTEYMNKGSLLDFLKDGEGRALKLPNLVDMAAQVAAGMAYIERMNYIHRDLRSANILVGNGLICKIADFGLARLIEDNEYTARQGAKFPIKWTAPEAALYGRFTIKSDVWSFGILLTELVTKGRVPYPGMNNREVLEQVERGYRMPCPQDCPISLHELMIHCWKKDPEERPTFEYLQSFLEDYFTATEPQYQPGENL
Sequence of Serine/threonine-protein kinase Chk2 (Homo sapiens) (O96017 whole entry): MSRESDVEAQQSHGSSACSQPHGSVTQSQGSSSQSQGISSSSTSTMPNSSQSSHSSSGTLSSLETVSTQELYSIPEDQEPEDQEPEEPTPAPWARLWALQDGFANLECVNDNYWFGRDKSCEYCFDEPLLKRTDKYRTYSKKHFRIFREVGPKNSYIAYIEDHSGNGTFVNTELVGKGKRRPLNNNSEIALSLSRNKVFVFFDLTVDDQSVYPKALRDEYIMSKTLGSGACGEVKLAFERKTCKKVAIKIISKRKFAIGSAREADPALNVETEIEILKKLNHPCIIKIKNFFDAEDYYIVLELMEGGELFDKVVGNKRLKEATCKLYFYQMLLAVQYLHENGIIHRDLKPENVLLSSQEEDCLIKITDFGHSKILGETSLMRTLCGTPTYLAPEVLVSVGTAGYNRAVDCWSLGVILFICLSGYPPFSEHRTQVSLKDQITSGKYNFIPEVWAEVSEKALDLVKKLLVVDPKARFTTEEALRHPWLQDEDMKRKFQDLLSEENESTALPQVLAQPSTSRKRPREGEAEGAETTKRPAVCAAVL

| Compound | inhibition [1] [%] | inhibition [2] [%] | inhibition [3] [%] | inhibition [5] [%] | inhibition [6] [%] | inhibition [7] [%] | inhibition [8] [%] | inhibition [9] [%] | inhibition [10] [%] | inhibition [11] [%] | inhibition [12] [%] | inhibition [4] [%] |
| --- | --- | --- | --- | --- | --- | --- | --- | --- | --- | --- | --- | --- |
| CN1CCN(c2ccc(-c3cnc4c(c3)N(Cc3cc(F)ccc3F)CCN4)cn2)CC1 | < 50 | < 50 | < 50 | < 50 | < 50 | < 50 | < 50 | < 50 | < 50 | < 50 | < 50 | < 50 |
| O=C(c1ccc(-c2cnc3c(c2)N(Cc2cc(Cl)ccc2C(F)(F)F)CCN3)cc1)N1CCCCC1 | < 50 | < 50 |  |  | < 50 |  | < 50 |  | < 50 | 66 |  | < 50 |
| O=C(O)c1ccc(-c2cnc3c(c2)N(Cc2cc(Cl)ccc2C(F)(F)F)CCN3)cc1 | < 50 | 79.2 |  |  | < 50 |  | < 50 |  | 80.2 | < 50 |  | < 50 |
| CC(=O)N1CCN(c2cc(-c3cnc4c(c3)N(Cc3cc(Cl)ccc3C(F)(F)F)CCN4)ccn2)CC1 | < 50 | < 50 | < 50 | < 50 | < 50 | < 50 | < 50 | < 50 | 68 | 86 | < 50 | < 50 |
| CN1CCN(c2ccc(-c3cnc4c(c3)N(Cc3cc(Cl)ccc3C(F)(F)F)CCN4)cn2)CC1 | < 50 | < 50 | < 50 | < 50 | < 50 | < 50 | < 50 | < 50 | < 50 | 82 | < 50 | < 50 |

Further lines, with some results ahead:

| inhibition [1] [%] | inhibition [2] [%] | inhibition [3] [%] | inhibition [5] [%] | inhibition [6] [%] | inhibition [7] [%] | inhibition [8] [%] | inhibition [9] [%] | inhibition [10] [%] | inhibition [11] [%] | inhibition [12] [%] | Compound | inhibition [4] [%] |
| --- | --- | --- | --- | --- | --- | --- | --- | --- | --- | --- | --- | --- |
| 75.9 | < 50 |  |  | < 50 |  | < 50 |  | 69.5 | 90.3 |  | O=C(c1ccc(-c2cnc3c(c2)N(Cc2cc(Cl)ccc2C(F)(F)F)CCN3)cc1)N1CCC(N2CCCC2)CC1 | < 50 |
| 83 | < 50 | < 50 | < 50 | < 50 | < 50 | < 50 | < 50 | < 50 | 94 | < 50 | CN1CCN(c2ccc(-c3cnc4c(c3)N(Cc3c(F)ccc(F)c3Cl)CCN4)cn2)CC1 | < 50 |
| < 50 | < 50 |  |  | < 50 |  | < 50 |  | < 50 | 76.6 |  | COC1CCN(C(=O)c2ccc(-c3cnc4c(c3)N(Cc3cc(Cl)ccc3C(F)(F)F)CCN4)cc2)CC1 | < 50 |
| < 50 | < 50 | < 50 | < 50 | < 50 | < 50 | < 50 | 67 | 68 | 94 | < 50 | FC(F)(F)c1ccc(Cl)cc1CN1CCNc2ncc(-c3ccnc(N4CCNCC4)c3)cc21 | < 50 |
| < 50 | < 50 | < 50 | < 50 | < 50 | < 50 | < 50 | < 50 | < 50 | 67 | < 50 | CN1CCN(c2ccc(-c3cnc4c(c3)N(Cc3cc(Cl)ccc3Cl)CCN4)cn2)CC1 | < 50 |
